Assay results: ChEMBL document CHEMBL1127630, “New dual inhibitors of neutral endopeptidase and angiotensin-converting enzyme: rational design, bioavailability, and pharmacological responses in experimental hypertension” (J Med Chem, 1994)

Columns and labels:
[1] = biological target: T1, Angiotensin-converting enzyme (Mus musculus) (UniProt P09470); assay: Inhibition of lung Angiotensin Converting Enzyme (ACE) in mouse at a dose of 2.6*10e-5 mol/kg after 20 min oral administration
T1 sequence (whole entry): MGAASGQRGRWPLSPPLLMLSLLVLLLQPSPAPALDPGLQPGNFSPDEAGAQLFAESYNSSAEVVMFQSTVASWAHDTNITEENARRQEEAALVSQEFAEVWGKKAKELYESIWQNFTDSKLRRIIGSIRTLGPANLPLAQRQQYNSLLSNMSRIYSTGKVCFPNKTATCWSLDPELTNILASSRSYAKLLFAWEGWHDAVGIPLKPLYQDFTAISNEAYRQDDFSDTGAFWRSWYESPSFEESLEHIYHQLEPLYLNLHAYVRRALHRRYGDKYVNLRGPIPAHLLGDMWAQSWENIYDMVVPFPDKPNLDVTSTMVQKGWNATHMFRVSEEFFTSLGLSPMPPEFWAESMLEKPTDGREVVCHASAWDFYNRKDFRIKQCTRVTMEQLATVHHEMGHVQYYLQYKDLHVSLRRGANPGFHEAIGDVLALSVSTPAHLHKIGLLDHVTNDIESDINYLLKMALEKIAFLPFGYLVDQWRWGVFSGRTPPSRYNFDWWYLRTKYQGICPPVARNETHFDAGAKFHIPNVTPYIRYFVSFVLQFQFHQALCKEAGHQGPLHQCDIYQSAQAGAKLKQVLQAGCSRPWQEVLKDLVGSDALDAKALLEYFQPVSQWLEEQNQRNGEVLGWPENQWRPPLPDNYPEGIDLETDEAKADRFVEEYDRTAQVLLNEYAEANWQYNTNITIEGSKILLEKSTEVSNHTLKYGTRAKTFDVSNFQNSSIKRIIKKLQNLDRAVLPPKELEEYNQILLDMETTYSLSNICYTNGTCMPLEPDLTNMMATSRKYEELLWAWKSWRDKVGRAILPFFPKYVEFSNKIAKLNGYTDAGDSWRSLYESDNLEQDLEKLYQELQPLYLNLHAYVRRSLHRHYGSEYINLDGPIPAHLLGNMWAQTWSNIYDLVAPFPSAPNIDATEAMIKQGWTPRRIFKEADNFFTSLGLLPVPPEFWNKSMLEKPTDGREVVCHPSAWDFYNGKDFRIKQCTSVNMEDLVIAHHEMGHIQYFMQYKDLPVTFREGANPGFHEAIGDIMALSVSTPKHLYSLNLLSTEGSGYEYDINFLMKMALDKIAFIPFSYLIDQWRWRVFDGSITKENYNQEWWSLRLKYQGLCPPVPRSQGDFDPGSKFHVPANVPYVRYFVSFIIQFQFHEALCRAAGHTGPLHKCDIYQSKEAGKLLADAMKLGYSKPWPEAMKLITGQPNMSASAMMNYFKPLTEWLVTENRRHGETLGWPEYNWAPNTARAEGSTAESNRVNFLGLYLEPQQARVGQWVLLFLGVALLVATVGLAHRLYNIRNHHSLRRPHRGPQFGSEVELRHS
Outline: (§1)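 Prescreen in mice: single oral dose of 2.6 X 10-5 mol/kg of prodrug (thioacetyl and benzyl ester protected, tested as stereoisomer mixtures). Inhibition of binding of a tritiated ACE probe to lung measured 20 and 60 min after dosing. Mean ± SEM of three experiments, three mice each.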

[2] = biological target: T1, Angiotensin-converting enzyme (Mus musculus); assay: In vivo inhibition of lung Angiotensin Converting Enzyme (ACE) in mouse at a dose of 2.6*10e-5 mol/kg after 60 min oral administration; format: functional, organism-based; outline: as §1
[3] = biological target: T2, Angiotensin-converting enzyme (Mus musculus, UniProt P09470); assay: Inhibitory potency against angiotensin converting enzyme by displacement of [3H]trandolaprilate binding in mouse lung
T2 sequence (P09470 whole entry): T1 sequence (whole entry)

[4] = biological target: T1, Angiotensin-converting enzyme (Mus musculus); assay: In vivo inhibition of lung ACE was observed at 240 min after oral administration of the compound; format: functional, organism-based; parameters: concentration or dose not given beside the values
[5] = biological target: T1, Angiotensin-converting enzyme (Mus musculus); assay: In vivo inhibition of lung ACE was observed at 30 min after oral administration of the compound; format: organism-based; parameters: concentration or dose not given beside the values
[6] = biological target: T1, Angiotensin-converting enzyme (Mus musculus); assay: In vivo inhibition of lung ACE was observed at 120 min after oral administration of the compound; format: functional, organism-based; parameters: concentration or dose not given beside the values
Mus musculus = assay: In vivo inhibition of lung ACE was observed at 60 min after oral administration; format: functional; parameters: concentration or dose not given beside the values
[7] = biological target: T3, Neprilysin (Mus musculus) (UniProt Q61391); assay: Inhibition of Neutral Endopeptidase activity was measured by using the displacement of [3H]HACBOGly from mouse kidney after 8 hr oral administration; parameters: scale not given: the % may be the effect or the level left
T3 sequence (whole entry): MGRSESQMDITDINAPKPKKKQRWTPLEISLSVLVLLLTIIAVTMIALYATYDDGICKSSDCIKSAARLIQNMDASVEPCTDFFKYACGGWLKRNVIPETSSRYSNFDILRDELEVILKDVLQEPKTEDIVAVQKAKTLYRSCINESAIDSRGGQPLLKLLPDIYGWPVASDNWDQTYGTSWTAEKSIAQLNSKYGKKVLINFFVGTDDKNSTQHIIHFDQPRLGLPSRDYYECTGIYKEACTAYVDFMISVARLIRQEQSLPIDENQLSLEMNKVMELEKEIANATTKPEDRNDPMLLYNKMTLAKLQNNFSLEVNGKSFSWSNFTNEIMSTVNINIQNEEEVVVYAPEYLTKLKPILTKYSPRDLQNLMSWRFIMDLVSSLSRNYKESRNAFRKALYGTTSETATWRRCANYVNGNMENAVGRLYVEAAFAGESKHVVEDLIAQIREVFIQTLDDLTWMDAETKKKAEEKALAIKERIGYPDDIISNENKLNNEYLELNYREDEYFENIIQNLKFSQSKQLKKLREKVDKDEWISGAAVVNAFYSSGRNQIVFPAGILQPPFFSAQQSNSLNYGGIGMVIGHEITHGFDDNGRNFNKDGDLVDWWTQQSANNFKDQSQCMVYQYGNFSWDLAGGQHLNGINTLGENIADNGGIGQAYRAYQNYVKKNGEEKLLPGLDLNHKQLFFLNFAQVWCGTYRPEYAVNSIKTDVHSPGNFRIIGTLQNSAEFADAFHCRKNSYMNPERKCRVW
Outline: (§2)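 Mice dosed orally at 2.6 X 10-6 mol/kg in 10% ethanol/10% cremophor/80% water. [3H]HACBOGly (1 uCi) injected iv at intervals after dosing. Kidneys taken 15 min later, homogenized in 50 mM Tris-HCl pH 7.4 at 4 °C and filtered, radioactivity counted. Inhibition expressed as percent displacement versus control. Nonspecific binding defined with coinjected retrothiorphan (10.000 eq).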

[8] = biological target: T3, Neprilysin (Mus musculus); assay: Inhibition of Neutral Endopeptidase activity was measured by using the displacement of [3H]-HACBOGly from mouse kidney after 1 hr oral administration; parameters: scale not given: the % may be the effect or the level left; outline: as §2
[9] = biological target: T3, Neprilysin (Mus musculus); assay: Inhibition of Neutral Endopeptidase activity was measured by using the displacement of [3H]HACBOGly from mouse kidney after 2 hr oral administration; parameters: scale not given: the % may be the effect or the level left; outline: as §2
[10] = biological target: T3, Neprilysin (Mus musculus); assay: Inhibition of Neutral Endopeptidase activity was measured by using the displacement of [3H]HACBOGly from mouse kidney after 4 hr oral administration; parameters: scale not given: the % may be the effect or the level left; outline: as §2
[11] = biological target: T3, Neprilysin (Mus musculus); assay: Inhibition of Neutral Endopeptidase activity was measured by using the displacement of [3H]HACBOGly from mouse kidney after 16h oral administration; parameters: scale not given: the % may be the effect or the level left; outline: as §2

CC(=O)Oc1ccc(C[C@H](NC(=O)C(CSC(C)=O)C(C)c2ccc(F)c(F)c2)C(=O)OCc2ccccc2)cc1 (stereo partly specified) was tested. Which inhibition [1] did it give?
The inhibition was 24%.

And the inhibition [2]?
Its inhibition is 19%.

What does the source list for CC(=O)SCC(C(=O)N[C@@H](Cc1ccc(O)cc1)C(=O)OCc1ccccc1)C(C)c1ccccc1 (stereo partly specified)?
inhibition [1]: 20%; inhibition [2]: 7%

CCCC(NC(=O)C(CS)C(C)c1ccccc1)C(=O)O (stereo unspecified) was tested. Which IC50 [3] did it give?
Its IC50 is 4 nM.

With COc1cc(C(C)C(CS)C(=O)NC(Cc2ccc(O)cc2)C(=O)O)ccc1O (stereo unspecified) as the compound, how does the IC50 [3] read?
Its IC50 is 14 nM.

Which inhibition [1] does the source give for CC(=O)Oc1ccc(C[C@H](NC(=O)C(CSC(C)=O)C(C)c2ccccc2)C(=O)OCc2ccccc2)cc1 (stereo partly specified) here?
The inhibition was 25%.

And the inhibition [2]?
Its inhibition is 28%.

CC(=O)Oc1ccc(C[C@H](NC(=O)C(CSC(C)=O)C(C)c2ccc(F)cc2)C(=O)OCc2ccccc2)cc1 (stereo partly specified) was tested. Which inhibition [1] did it give?
Its inhibition is 36%.

What about the inhibition [2] of the same compound?
Its inhibition is 11%.

Which results are given for COc1ccc(C(C)C(CSC(C)=O)C(=O)N[C@@H](Cc2ccc(OC(C)=O)cc2)C(=O)OCc2ccccc2)cc1 (stereo partly specified)?
inhibition [1]: 14%; inhibition [2]: 33%

For CC(c1ccccc1)C(CS)C(=O)NC(COCc1ccccc1)C(=O)O (stereo unspecified), which IC50 [3] is on record?
The IC50 was 43 nM.

What does the source list for CC(=O)SCC(C(=O)N[C@@H](C)C(=O)OCc1ccccc1)C(C)c1ccc(F)c(F)c1 (stereo partly specified)?
inhibition [1]: 35%; inhibition [2]: 22%

CC(C)CC(NC(=O)C(CS)C(C)c1ccccc1)C(=O)O (stereo unspecified) was tested. Which IC50 [3] did it give?
The IC50 was 19 nM.

With CC(c1ccc(O)cc1)C(CS)C(=O)NC(Cc1ccc(O)cc1)C(=O)O (stereo unspecified) as the compound, how does the IC50 [3] read?
Its IC50 is 7.9 nM.

For CC(=O)SCC(C(=O)N[C@@H](C)C(=O)O)C(C)c1ccccc1 (stereo partly specified), which Control [4] is on record?
Its Control is 16%.

What about the Control [5] of the same compound?
Its Control is 31%.

And the Control [6]?
Its Control is 18%.

What about the Control (Mus musculus) of the same compound?
Its Control is 29%.

For CC(NC(=O)C(CS)C(C)c1ccc(F)c(F)c1)C(=O)O (stereo unspecified), which IC50 [3] is on record?
The IC50 was 5 nM.

CC(c1ccccc1)C(CSC(=O)C12CC3CC(CC(C3)C1)C2)C(=O)N[C@@H](C)C(=O)O (stereo partly specified) was tested. Which Control [4] did it give?
The Control was 35%.

What about the Control [5] of the same compound?
The Control was 40%.

What about the Control [6] of the same compound?
Its Control is 36%.

What about the Control (Mus musculus) of the same compound?
Its Control is 39%.

What does the source list for CC(c1ccccc1)C(CSC(=O)c1ccccc1)C(=O)N[C@@H](C)C(=O)O (stereo partly specified)?
Control [7]: 93%; Control [8]: 100%; Control [4]: 32%; Control [9]: 100%; Control [5]: 75%; Control [10]: 100%; Control [6]: 44%; Control [11]: 12%; Control (Mus musculus): 66%

With CC(c1ccc(N)cc1)C(CS)C(=O)NC(Cc1ccc(O)cc1)C(=O)O (stereo unspecified) as the compound, how does the IC50 [3] read?
Its IC50 is 12 nM.

Which IC50 [3] does the source give for CCCCC(NC(=O)C(CS)C(C)c1ccccc1)C(=O)O (stereo unspecified) here?
The IC50 was 7 nM.

Which Control [8] does the source give for CCC[C@H](NC(=O)C(CSC(=O)c1ccccc1)C(C)c1ccccc1)C(=O)O (stereo partly specified) here?
Its Control is 70%.

What about the Control [4] of the same compound?
The Control was 41%.

What about the Control [9] of the same compound?
The Control was 55%.

And the Control [5]?
The Control was 69%.

What about the Control [10] of the same compound?
Its Control is 46%.

What about the Control [6] of the same compound?
The Control was 49%.

And the Control (Mus musculus)?
The Control was 52%.

C[C@@H](c1ccccc1)[C@@H](CS)C(=O)N[C@@H](Cc1ccccc1)C(=O)O (stereo in doubt; 48c) was tested. Which Ki [3] did it give?
Its Ki is 1.9 nM.

Cc1ccccc1C(C)C(CS)C(=O)NC(Cc1ccc(O)cc1)C(=O)O (stereo unspecified) was tested. Which IC50 [3] did it give?
Its IC50 is 210 nM.

How did the Control [4] turn out when CC(c1ccccc1)C(CSC(=O)C12CC3CC(CC(C3)C1)C2)C(=O)N[C@@H](C)C(=O)OCc1ccccc1 (stereo partly specified) was run?
The Control was 16%.

And the Control [5]?
The Control was 41%.

What about the Control [6] of the same compound?
Its Control is 42%.

And the Control (Mus musculus)?
Its Control is 34%.

With C[C@@H](c1ccccc1)[C@@H](CS)C(=O)N[C@@H](Cc1ccccc1)C(=O)O (stereo in doubt; 48b) as the compound, how does the Ki [3] read?
Its Ki is 15 nM.
